Test results from paper PMC10247892 (Biomedicine & Pharmacotherapy, 2023).
Like-named read-outs stand apart in the source and are kept apart here.

How the values were obtained:
[1] = test system: Vero E6 cells; conditions: uninfected Vero E6 cells, 3 days
[2] = test system: HCoV-229E; test: Antiviral activity against HCoV-229E in MRC-5 cells; type: cell-based, human coronavirus 229E; conditions: for IC50: read-out: IC50 ± SD
Procedure, shortened: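 MRC-5 cells were seeded at 20,000/well in duplicate per drug and condition and grown to 80 % confluency. Virus was adsorbed at MOI 0.1 PFU/cell in FBS-free DMEM for 1 h at 37 °C, then removed. Serial dilutions of test compound in 1 % FBS DMEM were added for 24 h, at doses below MTT-determined cytotoxicity. Cells were fixed with PFA, saponin-permeabilised and stained with anti-N antibody, Alexa 488 secondary and DAPI, then imaged by widefield fluorescence. Infection was normalised to the untreated infected control (100 %). IC50 came from a nonlinear dose-effect fit. Three replicate experiments.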

[3] = Cytotoxicity assay; type: cell-based; conditions: human, MRC-5 cells
[4] = test system: SARS-CoV-2; type: cell-based; conditions: Vero E6 cells
[5] = test system: SARS-CoV-2; test: TEM of Vero E6 cells infected with SARS-CoV-2; type: cell-based; conditions: infected Vero E6, highest concentration (HβCD 20 mM), 48 hpi
Procedure, shortened: (§1)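 Mock- or virus-infected Vero E6 monolayers were kept without or with two concentrations of test compound (0.16 mM or 20 mM for the cyclodextrin shown). At 48 h they were fixed with 4 % PFA plus 1 % glutaraldehyde in PBS for 2 h at RT. Samples were pelleted, post-fixed on ice in osmium tetroxide/potassium ferrocyanide, acetone-dehydrated and epoxy-embedded. At least 100 cells per condition were examined by TEM.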

[6] = test system: Vero E6 cells; test: TEM of mock-infected Vero E6 cells; type: cell-based; conditions: 48 h
Procedure, shortened: as §1

[7] = test system: SARS-CoV-2 Spike pseudovirus; type: cell-based
[8] = test system: MRC-5 cells; test: Cytotoxicity assay; type: cell-based; conditions: read-out: CC50 ± SD, MTT, 24 h
[9] = Human coronavirus 229E, MRC5, 24 h
[10] = Vero E6, lower or only dose (HβCD 0.16 mM, phytol 50 µM)
[11] = HCoV229E, MRC-5 cells, MOI 0.1, 24 h

Compound | First cytotoxic conc. [1] | CC50 at 24 h [3] | Inhibition of HCoV-229E infection (in words) ([2]; MRC-5 cells) | also measured
CC(C)[C@@H]1NC(=O)[C@H](C)OC(=O)[C@@H](C(C)C)NC(=O)[C@@H](C(C)C)OC(=O)[C@H](C(C)C)NC(=O)[C@H](C)OC(=O)[C@@H](C(C)C)NC(=O)[C@@H](C(C)C)OC(=O)[C@H](C(C)C)NC(=O)[C@H](C)OC(=O)[C@@H](C(C)C)NC(=O)[C@@H](C(C)C)OC1=O [Valinomycin] | 0.32 µM | 12.5 µM | – | IC50 [2, 9]: 2.5 ± 0.2 µM
CC(O)COC[C@H]1O[C@@H]2O[C@H]3[C@H](O)[C@@H](O)[C@@H](O[C@H]4[C@H](O)[C@@H](O)[C@@H](O[C@H]5[C@H](O)[C@@H](O)[C@@H](O[C@H]6[C@H](O)[C@@H](O)[C@@H](O[C@H]7[C@H](O)[C@@H](O)[C@@H](O[C@H]8[C@H](O)[C@@H](O)[C@@H](O[C@H]1[C@H](O)[C@H]2O)O[C@@H]8COCC(C)O)O[C@@H]7COCC(C)O)O[C@@H]6COCC(C)O)O[C@@H]5COCC(C)O)O[C@@H]4COCC(C)O)O[C@@H]3COCC(C)O (stereo partly drawn) [HβCD, hydroxypropyl-β-cyclodextrin] | 20000 µM | 43600 µM | – | Antiviral activity against SARS-CoV-2 (in words) [4]: had antiviral activity; Effect on infected cells by TEM (in words) [5]: all viral structures were reduced; Alterations in mock-infected cells by TEM (in words) ([6]; Vero E6, higher dose (HβCD 20 mM)): increased number of vacuoles; Alterations in mock-infected cells by TEM (in words) [6, 10]: did not produce appreciable changes; IC50 [2, 9]: 4300 ± 4000 µM; Inhibition of SARS-CoV-2 pseudovirus entry (in words) [7]: inhibited the entry of pseudovirus; Inhibition of SARS-CoV-2 pseudovirus entry (in words) ([7]; listed as HP-β): most potent
CC1=CCC(=C(C)C)CC1 [Terpinolene] | 10000 µM | 69000 µM | – | IC50 [2, 9]: 8000 ± 2200 µM
OC[C@H]1O[C@@H]2O[C@H]3[C@H](O)[C@@H](O)[C@@H](O[C@H]4[C@H](O)[C@@H](O)[C@@H](O[C@H]5[C@H](O)[C@@H](O)[C@@H](O[C@H]6[C@H](O)[C@@H](O)[C@@H](O[C@H]7[C@H](O)[C@@H](O)[C@@H](O[C@H]8[C@H](O)[C@@H](O)[C@@H](O[C@H]1[C@H](O)[C@H]2O)O[C@@H]8CO)O[C@@H]7CO)O[C@@H]6CO)O[C@@H]5CO)O[C@@H]4CO)O[C@@H]3CO [β-CD, ß-Cyclodextrin] | – | – | – | Inhibition of SARS-CoV-2 pseudovirus entry (in words) [7]: most potent
Nc1ccc(C(=O)NCC(=O)O)cc1 [Aminohipurric] | – | – | – | CC50 [8]: < 10000 µM
CC1(C)CC[C@]2(C(=O)O)CC[C@]3(C)C(=CC[C@@H]4[C@@]5(C)CC[C@H](O)C(C)(C)[C@@H]5CC[C@]43C)[C@@H]2C1 [Oleanolic acid] | – | 25200 µM | – | –
C=C(C)[C@H]1CC=C(C)CC1 [R-(+)-Limonene] | – | – | – | CC50 [8]: 1910 µM
CCCCCCCCCCC(C)(C)C(=O)Nc1c(OC)cc(OC)cc1OC [CI976] | 100 µM | – | – | CC50 [8]: 50.7 µM
CC(=O)NS(=O)(=O)c1ccc(N)cc1 [Sulfacetamide] | – | > 1000 µM | – | –
NCC(CC(=O)O)c1ccc(Cl)cc1 (stereo not drawn) [Baclogen] | – | – | did not have an inhibitory effect | CC50 [8]: > 1000 µM
OCC(S)CS (stereo not drawn) [Dimercaprol] | – | – | inhibited 229E but their CC50 was close to the IC50 | –
CC(=O)O[C@H]1C[C@H](O[C@H]2[C@@H](O)C[C@H](O[C@H]3[C@@H](O)C[C@H](O[C@H]4CC[C@@]5(C)[C@H](CC[C@@H]6[C@@H]5C[C@@H](O)[C@]5(C)[C@@H](C7=CC(=O)OC7)CC[C@]65O)C4)O[C@@H]3C)O[C@@H]2C)O[C@H](C)[C@H]1O[C@@H]1O[C@H](CO)[C@@H](O)[C@H](O)[C@H]1O [Lanatoside C] | – | – | inhibit 229E virus | –
CCC(CC)COC(=O)[C@H](C)N[P@](=O)(OC[C@H]1O[C@@](C#N)(c2ccc3c(N)ncnn23)[C@H](O)[C@@H]1O)Oc1ccccc1 [Remdesivir] | 100 µM | – | – | –
O=c1c(O)c(-c2ccc(O)c(O)c2)oc2cc(O)cc(O)c12 [Quercetin] | – | – | inhibit 229E virus | –
C[C@H]1O[C@@H](O[C@H]2[C@@H](O)C[C@H](O[C@H]3[C@@H](O)C[C@H](O[C@H]4CC[C@@]5(C)[C@H](CC[C@@H]6[C@@H]5C[C@@H](O)[C@]5(C)[C@@H](C7=CC(=O)OC7)CC[C@]65O)C4)O[C@@H]3C)O[C@@H]2C)C[C@H](O)[C@@H]1O [Digoxin] | – | – | inhibit 229E virus | –
CCC(C)n1ncn(-c2ccc(N3CCN(c4ccc(OCC5COC(Cn6cncn6)(c6ccc(Cl)cc6Cl)O5)cc4)CC3)cc2)c1=O (stereo not drawn) [Itraconazole] | – | – | inhibit 229E virus | –
CC1=C(C(=O)OC2CCCCC2)C(c2ccc([N+](=O)[O-])cc2)C2=C(CC(C)(C)CC2=O)N1 (stereo not drawn) [FLI 06] | 4 to 6.25 µM | – | – | IC50 [2, 11]: 0.4 ± 0.3 µM; CC50 [8]: > 50 µM
Phytol | 100 to 200 µM | – | – | Antiviral activity against SARS-CoV-2 (in words) [4]: had antiviral activity; Effect on infected cells by TEM (in words) [5]: clear signs of cytopathic effect; Alterations in mock-infected cells by TEM (in words) [6, 10]: did not cause significant alterations; IC50 [2, 11]: 18.6 ± 6.9 µM; CC50 [8]: 56.2 µM
COC[C@H]1OC(=O)c2coc3c2[C@@]1(C)C1=C(C3=O)[C@@H]2CCC(=O)[C@@]2(C)C[C@H]1OC(C)=O [Wortmannin] | 25 µM | > 50 µM | – | IC50 [2, 9]: 21.6 ± 15.6 µM
COc1cc([C@H]2Oc3cc([C@H]4Oc5cc(O)cc(O)c5C(=O)[C@@H]4O)ccc3O[C@@H]2CO)ccc1O [SilibininA, Silibinin A] | – | – | inhibit 229E virus | –

Compound | First cytotoxic conc. [1] | CC50 at 24 h [3] | Inhibition of HCoV-229E infection (in words) ([2]; MRC-5 cells) | also measured
CO[C@H]1C[C@@H]2CC[C@@H](C)[C@@](O)(O2)C(=O)C(=O)N2CCCC[C@H]2C(=O)O[C@H]([C@H](C)C[C@@H]2CC[C@@H](OCCO)[C@H](OC)C2)CC(=O)[C@H](C)/C=C(\C)[C@@H](O)[C@@H](OC)C(=O)[C@H](C)C[C@H](C)/C=C/C=C/C=C/1C [Everolimus] | – | – | inhibit 229E virus | –
CC(C)C[C@H](NC(=O)[C@H](Cc1ccccc1)NC(=O)c1cnccn1)B(O)O [Bortezomib (PS-341), Bortezomib] | 0.8 µM | > 0.1 µM | – | IC50 [2, 9]: 0.0006 ± 0.0003 µM
COc1cc(-n2c(=S)[nH]c3ccccc3c2=O)c(Cl)cc1Cl [Mdivi-1] | 20 µM | – | – | IC50 [2, 11]: 11.7 ± 0.7 µM; CC50 [8]: 95.4 µM
O=C1c2c(O)cc(O)cc2OC(c2ccc(O)c(O)c2)C1O (stereo not drawn) [Taxifolin] | – | – | inhibit 229E virus | –
CO[C@H]1C[C@@H]2CC[C@@H](C)[C@@](O)(O2)C(=O)C(=O)N2CCCC[C@H]2C(=O)O[C@H]([C@H](C)C[C@@H]2CC[C@@H](O)[C@H](OC)C2)CC(=O)[C@H](C)/C=C(\C)[C@@H](O)[C@@H](OC)C(=O)[C@H](C)C[C@H](C)/C=C/C=C/C=C/1C [Sirolimus] | – | – | inhibit 229E virus | –
N[C@@H](Cc1ccccc1)C(=O)O [L-Phenilalanine] | – | – | – | CC50 [8]: < 10000 µM
CC1=CC[C@@H](C(C)(C)O)CC1 [Alpha-terpineol] | – | 1060 µM | – | IC50 [2, 9]: 382 ± 107 µM
C=C1C2CCC(C2)C1(C)C (stereo not drawn) [Camphene] | – | 72000 µM | – | –
C[C@@H]1CC[C@H]2C(C)(C)[C@H]3C[C@@]12CC[C@@]3(C)O [alpha-cedrol] | – | – | inhibited 229E but their CC50 was close to the IC50 | –
C=C1CC/C=C(\C)CC[C@@H]2[C@@H]1CC2(C)C [(-)-Trans-Caryophyllene] | – | 1840 µM | – | –
CC(=O)Nc1nc(C)c(-c2ccc(Cl)c(S(=O)(=O)NCCO)c2)s1 [PIK93] | 20 µM | – | – | IC50 [2, 11]: 4.2 ± 1.4 µM; CC50 [8]: > 50 µM
CCC(C)(C)C(=O)O[C@H]1C[C@@H](C)C=C2C=C[C@H](C)[C@H](CC[C@@H]3C[C@@H](O)CC(=O)O3)[C@H]21 [Simvastatin] | – | – | inhibit 229E virus | –
O=c1c(O)c(-c2cc(O)c(O)c(O)c2)oc2cc(O)cc(O)c12 [Myricetin] | – | 434 µM | – | –
Oc1ccc(/C=C/c2cc(O)cc(O)c2)cc1 [Resveratrol] | – | – | inhibit 229E virus | –
CCc1c(-c2ccccc2)c(-c2ccccc2)nn1-c1ccccc1-c1cccc(OCC(=O)O)c1 [BMS309403] | – | – | inhibited 229E but their CC50 was close to the IC50 | –
Gingenoside RB1 | 50 µM | – | – | IC50 [2, 11]: 48.3 ± 2.1 µM; CC50 [8]: > 1000 µM
CC(=O)Oc1ccccc1C(=O)O [Aspirin] | – | 1100 µM | – | IC50 [2, 9]: 1000 µM
C[C@H]1O[C@@H](O[C@H]2[C@@H](O)C[C@H](O[C@H]3[C@@H](O)C[C@H](O[C@H]4CC[C@@]5(C)[C@H](CC[C@@H]6[C@@H]5CC[C@]5(C)[C@@H](C7=CC(=O)OC7)CC[C@]65O)C4)O[C@@H]3C)O[C@@H]2C)C[C@H](O)[C@@H]1O [Digitoxin] | 1.56 µM | 0.0069 µM | – | –
C=C1CC[C@H]2C(=C)CC[C@H]3C(=C)C(=O)O[C@@H]3[C@@H]12 [Dehydrocostus lactone] | 100 µM | 39.1 µM | – | IC50 [2, 9]: 4.2 ± 1.8 µM
